Measured values gathered from unrelated publications.
Compare with care: the assays were run in different laboratories.
SLC6A4: Sodium-dependent serotonin transporter (SLC6A4, Homo sapiens, UniProt P31645)
rep papain-like protease: Replicase polyprotein 1ab, papain-like protease (rep, Porcine epidemic diarrhea virus, UniProt P0C6Y4)
rep main protease: Replicase polyprotein 1ab, main protease (rep, Porcine epidemic diarrhea virus, UniProt P0C6Y4)

Structure (SMILES)	target	assay	setting	inhibition [%]
CCOC(=O)[C@@]12C[C@@H]1[C@@H](n1cnc3c(NCCCCc4ccccc4)nc(I)nc31)[C@H](O)[C@@H]2O	SLC6A4	ligand displacement, radioligand	10 µM	20
CCN1/C(=C/C(C)=O)Sc2ccc(F)cc21	Type-2 angiotensin II receptor (AGTR2, Homo sapiens, UniProt P50052)	ligand displacement, radioligand	10 µM	4.51
N#CC[C@@]12C[C@@H]1[C@@H](n1cnc3c(NCCCCCc4ccccc4)nc(I)nc31)[C@H](O)[C@@H]2O	SLC6A4	ligand displacement, radioligand	10 µM	3
NC/C(=C\F)COc1cccc(Cn2c(=S)[nH]c(=O)c3[nH]cnc32)c1	SLC6A4	ligand displacement, radioligand	10 µM	< 50
Cn1c(C(=O)NCc2cc(O)c(O)c(Br)c2)cc2ccccc21	rep papain-like protease	enzyme activity, inhibitor, FRET	10 µM	86.3
CCOC(=O)[C@@]12C[C@@H]1[C@@H](n1cnc3c(NCCCCCc4ccccc4)nc(C#Cc4ccc(Cl)s4)nc31)[C@H](O)[C@@H]2O	SLC6A4	ligand displacement, radioligand	10 µM, cell membranes	1
Cc1cc(O)c(-c2ccc([C@@H](C)CN(C)C)cc2)c2c1[nH]c(=O)c1sccc12	Mitogen-activated protein kinase kinase kinase 6 (MAP3K6, Homo sapiens, UniProt O95382)	enzyme activity, inhibitor	0.1 µM	15.6
OC[C@@]12C[C@@H]1[C@@H](n1cnc3c(NC(C4CCC4)C4CCC4)nc(C#Cc4ccc(Cl)s4)nc31)[C@H](O)[C@@H]2O	SLC6A4	ligand displacement, radioligand	10 µM	15
COc1ccc(CNC(=O)c2ccc(Br)cc2)cc1OC	rep papain-like protease	enzyme activity, inhibitor, FRET	10 µM	66.1
CCOC(=O)[C@@]12C[C@@H]1[C@@H](n1cnc3c(NC4CC4)nc(C#Cc4ccc(Cl)s4)nc31)[C@H](O)[C@@H]2O	SLC6A4	ligand displacement, radioligand	10 µM	15
Cc1ccccc1C(=O)NCc1cc(O)c(O)c(Br)c1	rep papain-like protease	enzyme activity, inhibitor, FRET	10 µM	115
C#Cc1cc(-c2cc(Nc3nc(N[C@@H](C)c4ccc(F)cn4)ncc3Cl)n[nH]2)ccc1C=O	Serine/threonine-protein kinase Nek2 (NEK2, Homo sapiens, UniProt P51955)	enzyme activity, inhibitor	0.2 µM	22.5
CC(C)C(C(=O)NCc1cc(O)c(O)c(Br)c1)c1ccc(Cl)cc1 (stereo not drawn)	rep main protease	enzyme activity, inhibitor, FRET	10 µM	41.9
O=C1C=C(Nc2ccc(OCc3cn(Cc4ccccc4)nn3)cc2)C(=O)c2ccccc21	BDNF/NT-3 growth factors receptor (NTRK2, Homo sapiens, UniProt Q16620)	enzyme activity, inhibitor, radiometric	10 µM	0
CSc1ccccc1C(=O)NCc1cc(O)c(O)c(Br)c1	rep main protease	enzyme activity, inhibitor, FRET	10 µM	13.9
Cc1cc(F)cc2c(CCC(=O)N[C@@H]3C(=O)NC[C@H]3O)c(-c3ccc(F)cc3)[nH]c12	D(1A) dopamine receptor (DRD1, Homo sapiens, UniProt P21728)	cell-free assay	10 µM	11
N#C[C@@]12C[C@@H]1[C@@H](n1cnc3c(Nc4ccccc4)nc(I)nc31)[C@H](O)[C@@H]2O	SLC6A4	ligand displacement, radioligand	10 µM	3
O=C(NCc1cc(O)c(O)c(Br)c1)c1cccc(CCl)c1	rep papain-like protease	enzyme activity, inhibitor, FRET	10 µM	103
